{"source": "paper PMC6525014", "about": "(Journal of labelled compounds & radiopharmaceuticals, 2019)", "key": {"[1]": {"assay": "Metabolic stability in pooled human liver microsomes", "assay_type": "in vitro ADME", "settings": "for half-life at 1 μM: human, pooled human liver microsomes, pH 7.4", "how_it_was_run": "(§1)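 Pooled liver microsomes (CD-1 mouse, SD rat or human) at 0.5 mg/mL, with 1 μM test compound, 1.7 mM β-NADPH and 3.3 mM MgCl2 in 0.1 M phosphate pH 7.4, 37°C, DMSO <0.1% final. Samples at 0, 5, 10, 15, 30, 45, 60 min were quenched in cold acetonitrile with internal standard. Parent remaining measured by negative-ion MRM LC–MS/MS. t1/2 from ln(remaining) versus time. Controls: no-NADPH, verapamil.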"}, "obese mice": {"test_system": "obese mice", "settings": "earlier work of the authors; cited from earlier work"}, "[2]": {"assay": "Metabolic stability in pooled CD-1 mouse liver microsomes", "assay_type": "in vitro ADME", "settings": "for half-life at 1 μM: CD-1, mouse, pooled mouse liver microsomes, pH 7.4", "how_it_was_run": "as §1"}, "[3]": {"assay": "Metabolic stability in pooled SD rat liver microsomes", "assay_type": "in vitro ADME", "settings": "for half-life at 1 μM: SD, rat, pooled rat liver microsomes, pH 7.4", "how_it_was_run": "as §1"}}}
{"smiles": "CC(C)c1ccc2oc3nc(N)c(C(=O)O)cc3c(=O)c2c1", "note": "[Compound 1, amlexanox]", "values": [{"measurement": "more unmetabolized amlexanox remaining compared to d2-amlexanox", "setting": "[1]; human liver microsomes, after 60 min", "result": "about 8%"}, {"measurement": "half-life at 1 μM", "setting": "[1]", "result": "> 1", "unit": "h"}, {"measurement": "effects in obese mice", "setting": "obese mice", "result": "weight loss in obese mice, improved insulin sensitivity, and reduced hepatic steatosis and inflammation"}, {"measurement": "half-life at 1 μM", "setting": "[2]", "result": "> 1", "unit": "h"}, {"measurement": "more unmetabolized amlexanox remaining compared to d2-amlexanox", "setting": "[2]; mice liver microsomes, after 60 min", "result": "about 8%"}, {"measurement": "half-life at 1 μM", "setting": "[3]", "result": "> 1", "unit": "h"}]}
{"smiles": "[2H]CC([2H])(C)c1ccc2oc3nc(N)c(C(=O)O)cc3c(=O)c2c1", "note": "(stereo not shown) [Compound 5, 2-Amino-5-oxo-7-(propan-2-yl-1,2-d2)-5H-chromeno[2,3-b]pyridine-3-carboxylic acid]", "values": [{"measurement": "half-life at 1 μM", "setting": "[1]", "result": "> 1", "unit": "h"}, {"measurement": "half-life at 1 μM", "setting": "[2]", "result": "> 1", "unit": "h"}, {"measurement": "half-life at 1 μM", "setting": "[3]", "result": "> 1", "unit": "h"}, {"measurement": "stability relative to amlexanox", "setting": "[3]; rat liver microsomes", "result": "more stable than amlexanox (1)"}]}
